Here are results for 21 compounds from ChEMBL document CHEMBL1138713 (Bioorg Med Chem Lett, 2004).

The subject of this assay is Trypanosoma cruzi. The assay can be described thus: Ability to cause lysis of trypomastigote form of Trypanosoma cruzi was determined. In kind it is functional, organism-based. The gist of the method:
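Bloodstream trypomastigotes (Y strain) harvested from mice inoculated intraperitoneally with 10⁵ parasites; assay in Dulbecco's modified Eagle medium; DMSO stocks, final solvent ≤0.5%.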

Bounds are passed on as bounds.

The compound `Cn1c([N+](=O)[O-])cnc1-c1nnc(N/N=C/c2ccc(OC(F)(F)F)cc2)s1` came in with an IC50 of over 200 µM.
`CC(C)(C)c1cc(/C=N/Nc2nnc(-c3ccccc3)s2)cc(C(C)(C)C)c1O` yielded an IC50 of 136 µM.
To `COc1ccc(/C=N/Nc2nnc(-c3ncc([N+](=O)[O-])n3C)s2)cc1O` belongs 50.5 µM; to `Oc1ccc(/C=N/Nc2nnc(-c3ccccc3)s2)cc1`, over 200 µM; to `Cn1c([N+](=O)[O-])cnc1-c1nnc(N/N=C/c2ccccc2O)s1`, 54.2 µM.
For `Cn1c([N+](=O)[O-])cnc1-c1nnc(N/N=C/c2ccccc2)s1` the value was over 200 µM; for `COc1cc(/C=N/Nc2nnc(-c3ncc([N+](=O)[O-])n3C)s2)ccc1O`, over 200 µM.
`Cn1c([N+](=O)[O-])cnc1-c1nnc(N/N=C/c2ccc([N+](=O)[O-])cc2)s1` yielded an IC50 of 22 µM.
With `Cn1c([N+](=O)[O-])cnc1-c1nnc(N/N=C/c2cc(C(C)(C)C)c(O)c(C(C)(C)C)c2)s1`, inhibition was half-maximal at 33.2 µM (IC50). Compared with the last compound, the IC50 is about 1.5-fold higher.
The compound `Oc1ccc(/C=N/Nc2nnc(-c3ccccc3)s2)cc1O` gave an IC50 of 63.4 µM.
For `Oc1ccccc1/C=N/Nc1nnc(-c2ccccc2)s1` the value was over 200 µM; for `COc1cccc(/C=N/Nc2nnc(-c3ncc([N+](=O)[O-])n3C)s2)c1O`, over 200 µM; for `C(=N\Nc1nnc(-c2ccccc2)s1)/c1ccccc1`, over 200 µM.
To `Cn1c([N+](=O)[O-])cnc1-c1nnc(N/N=C/c2ccc(F)cc2)s1` belongs over 200 µM; to `O=[N+]([O-])c1ccc(/C=N/Nc2nnc(-c3ccccc3)s2)cc1`, over 200 µM; to `Cn1c([N+](=O)[O-])cnc1-c1nnc(N/N=C/c2ccc(Br)cc2)s1`, 17 µM.
For `Cn1c([N+](=O)[O-])cnc1-c1nnc(N/N=C\c2ccc(O)c(O)c2)s1` [BRAZILIZONE A] the value was 5.3 µM.
Take `COc1ccc(/C=N/Nc2nnc(-c3ncc([N+](=O)[O-])n3C)s2)cc1`: the concentration for half-maximal inhibition (IC50) was over 200 µM.
To `Cn1c([N+](=O)[O-])cnc1-c1nnc(N/N=C/c2ccc3c(c2)OCO3)s1` belongs over 200 µM.
For `Cn1c([N+](=O)[O-])cnc1-c1nnc(N/N=C/c2ccc(O)cc2)s1` the value was 11.6 µM; for `Cn1c([N+](=O)[O-])cnc1-c1nnc(N/N=C/c2ccc(Cl)cc2)s1`, 38.4 µM.

By IC50 is commonly meant the concentration at which inhibition is half-maximal. A high value points to lower potency.
